ChEMBL document CHEMBL4196022, “Alkynyl-containing phenylthiazoles: Systemically active antibacterial agents effective against methicillin-resistant Staphylococcus aureus (MRSA)” (Eur J Med Chem, 2018)
Converted amounts (≈) assume the structure as drawn. The source made the active and inactive calls. The rule behind the calls is not given here. Positions of bridges follow the written chain, without caps; N, C: chain ends. Non-standard residues stand in square brackets, D forms with d. Residues, ends and D or L forms follow the SMILES beside them. *: point of attachment. Ileψ(thiazoline)Cys = CC[C@H](C)[C@H](N)C1=N[C@H](C(=O)*)CS1; dOrn = NCCC[C@@H](N)C(=O)O

Legend:
[1] = biological target: T1, Undecaprenyl-diphosphatase (Escherichia coli (strain K12), UniProt P60932); assay: Inhibition of Escherichia coli UPPP expressed in Escherichia coli C41(DE3) using FPP as substrate preincubated for 15 mins followed by substrate addition measured after 20 mins by malachite green assay
T1 sequence (P60932 whole entry): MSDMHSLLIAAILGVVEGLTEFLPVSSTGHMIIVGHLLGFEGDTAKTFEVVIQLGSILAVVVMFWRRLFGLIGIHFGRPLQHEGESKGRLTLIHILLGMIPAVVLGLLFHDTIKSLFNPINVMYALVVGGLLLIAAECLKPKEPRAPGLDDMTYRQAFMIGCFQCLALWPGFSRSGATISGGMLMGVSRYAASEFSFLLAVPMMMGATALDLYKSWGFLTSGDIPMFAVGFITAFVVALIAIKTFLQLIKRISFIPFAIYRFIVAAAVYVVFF

Staphylococcus aureus [2] = assay: Antibacterial activity against methicillin-resistant Staphylococcus aureus NRS107 after 20 hrs by broth microdilution assay; type: functional; settings: NRS107, 20 h
How it was run: (§1)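 Broth microdilution per CLSI in cation-adjusted Mueller Hinton broth. Compounds serially diluted, in triplicate. Incubation at 37 °C for at least 20 hours. MIC taken as the lowest concentration with no visible bacterial growth.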

Staphylococcus aureus [3] = assay: Bactericidal activity against methicillin-resistant Staphylococcus aureus USA300 up to 18 hrs by broth microdilution assay; type: functional; settings: USA300, 18 h, read-out: MBC99.9
Staphylococcus aureus [4] = assay: Bactericidal activity against methicillin resistant Staphylococcus aureus NRS123 (USA400) up to 18 hrs by broth microdilution assay; type: functional; settings: read-out: MBC99.9
Staphylococcus aureus [5] = assay: Bactericidal activity against methicillin resistant vancomycin-resistant Staphylococcus aureus VRS11a up to 18 hrs by broth microdilution assay; type: functional; settings: read-out: MBC99.9
Staphylococcus aureus [6] = assay: Antibacterial activity against vancomycin-resistant Staphylococcus aureus VRS12 after 20 hrs by broth microdilution assay; type: functional; settings: VRS12, 20 h; how it was run: as §1
Staphylococcus aureus [7] = assay: Antibacterial activity against methicillin-resistant Staphylococcus aureus NRS119 after 20 hrs by broth microdilution assay; type: functional; settings: NRS119, 20 h; how it was run: as §1
Staphylococcus aureus [8] = assay: Potency index, ratio of vancomycin MIC to compound MIC for antibacterial activity against vancomycin-resistant Staphylococcus aureus VRS10; type: functional
Staphylococcus aureus [9] = assay: Antibacterial activity against methicillin-resistant Staphylococcus aureus USA300 infected in Caenorhabditis elegans AU37 assessed as reduction in bacterial burden at 20 ug/ml after 18 hrs relative to control; type: functional; parameters: scale not given: the % may be the effect or the level left
How it was run: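 L4-stage C. elegans AU37 infected on USA300 lawns for 6 h and washed with M9 buffer. 25–30 worms per well exposed to 20 μg/mL for 18 h, in triplicate. Worms then lysed and plated on TSA with 5 μg/mL nalidixic acid for 17 h at 37 °C. CFU per worm expressed as % reduction versus PBS.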

HRT-18 cell line = assay: Cytotoxicity against human HRT18 cells assessed as reduction in cell viability up to 32 ug/ml after 2 hrs by MTS assay; type: cell-based; settings: hrt-18, 2 h
J774 = assay: Cytotoxicity against mouse J774 cells assessed as reduction in cell viability up to 16 ug/ml after 24 hrs by MTS assay; type: cell-based; settings: j774, 24 h
How it was run: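 J774 murine macrophages were grown in DMEM with 10% FBS at 37 °C, 5% CO2. Compounds were tested at 8, 16 and 32 μg/mL in triplicate for 24 h, with a DMSO-matched control. MTS was added for 4 h and absorbance read at 490 nm. Viability is given as % of DMSO control (mean ± SD); Student t-test with Holm-Sidak test.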

Mus musculus [10] = assay: Toxicity in wounded skin area of Balb/c mouse infected with methicillin-resistant Staphylococcus aureus USA300 at 2% administered topically twice daily for 5 consecutive days measured 12 hrs post last dose; type: organism-based; settings: in vivo, topical_or_ocular
How it was run: (§2)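 Female Balb/c mice, 8 weeks old, n=5 per group. Intradermal injection of 40 μL of 1.32×10^9 CFU/mL USA300; a wound formed by ~66 h. Treated topically with a 2% suspension in petroleum jelly twice daily for 5 days; the vehicle group served as control. Wounds excised 12 h after the last dose, homogenized in PBS and plated on mannitol salt agar; sites also observed for redness and swelling.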

Mus musculus [11] = assay: Induction of inflammation in Balb/c mouse infected with methicillin-resistant Staphylococcus aureus USA300 assessed as swelling around wounded skin area at 2% administered topically twice daily for 5 consecutive days measured 12 hrs post last dose; type: organism-based; settings: in vivo, topical_or_ocular; how it was run: as §2
Staphylococcus aureus [12] = assay: Antibacterial activity against methicillin-resistant Staphylococcus aureus NRS123 (USA400) infected in mouse J774 cells at 16 ug/ml after 24 hrs; type: functional, organism-based
How it was run: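 J774 macrophages grown in DMEM with 10% FBS at 37 °C, 5% CO2. Infected with USA400 at MOI ~100:1 for 1 h, then washed with gentamicin 50 μg/mL. Treated in triplicate wells for 24 h, washed with gentamicin again and lysed with 0.1% Triton X-100. Lysate plated on tryptic soy agar for 18–22 h; CFU/mL counted.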

Staphylococcus aureus [13] = assay: Ratio of MBC to MIC for methicillin-resistant Staphylococcus aureus NRS119; type: functional
How it was run: (§3)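 MBC/MIC ratio. […] MBC by plating no-growth wells onto tryptic soy agar at 37 °C for at least 18 h; taken as the concentration giving 99.9% growth inhibition.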

Staphylococcus aureus [14] = assay: Ratio of MBC to MIC for methicillin-resistant Staphylococcus aureus NRS123 (USA400); type: functional; how it was run: as §3
Staphylococcus aureus [15] = assay: Antibacterial activity against methicillin-resistant Staphylococcus aureus NRS123 (USA400) after 20 hrs by broth microdilution assay; type: functional; how it was run: as §1
Staphylococcus aureus [16] = assay: Ratio of MBC to MIC for methicillin-resistant Staphylococcus aureus NRS107; type: functional; how it was run: as §3
Staphylococcus aureus [17] = assay: Ratio of MBC to MIC for vancomycin-resistant Staphylococcus aureus VRS11a; type: functional; how it was run: as §3
Staphylococcus aureus [18] = assay: Potency index, ratio of vancomycin MIC to compound MIC for antibacterial activity against vancomycin-resistant Staphylococcus aureus VRS12; type: functional
Staphylococcus aureus [19] = assay: Bactericidal activity against methicillin resistant vancomycin-resistant Staphylococcus aureus VRS12 up to 18 hrs by broth microdilution assay; type: functional; settings: VRS12, 18 h, read-out: MBC99.9
How it was run: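 MBC set up from the MIC plates. Aliquots from wells with no growth spotted onto tryptic soy agar and incubated at 37 °C for at least 18 hours. MBC taken as the lowest concentration giving 99.9% inhibition of bacterial growth.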

Staphylococcus aureus [20] = assay: Antibacterial activity against vancomycin-resistant Staphylococcus aureus VRS11a after 20 hrs by broth microdilution assay; type: functional; how it was run: as §1
Staphylococcus aureus [21] = assay: Potency index, ratio of vancomycin MIC to compound MIC for antibacterial activity against vancomycin-resistant Staphylococcus aureus VRS11a; type: functional
Staphylococcus aureus [22] = assay: Ratio of MBC to MIC for vancomycin-resistant Staphylococcus aureus VRS10; type: functional; how it was run: as §3
Staphylococcus aureus [23] = assay: Bactericidal activity against methicillin-resistant Staphylococcus aureus USA300 at 4 times MIC after 24 hrs by time kill assay; type: functional, organism-based
Staphylococcus aureus [24] = assay: Ratio of MBC to MIC for methicillin-resistant Staphylococcus aureus USA300; type: functional; how it was run: as §3
Staphylococcus aureus [25] = assay: Antibacterial activity against vancomycin-resistant Staphylococcus aureus VRS10 after 20 hrs by broth microdilution assay; type: functional; settings: VRS10, 20 h; how it was run: as §1
Staphylococcus aureus [26] = assay: Antibacterial activity against methicillin-resistant Staphylococcus aureus USA300 in Balb/c mouse skin infection model assessed as reduction in bacterial burden in wounded skin area at 2% administered topically twice daily for 5 consecutive days measured 12 hrs post last dose relative to control; type: functional; parameters: scale not given: the % may be the effect or the level left; how it was run: as §2
Mus musculus [27] = assay: Induction of inflammation in Balb/c mouse infected with methicillin-resistant Staphylococcus aureus USA300 assessed as redness around wounded skin area at 2% administered topically twice daily for 5 consecutive days measured 12 hrs post last dose relative to control; type: organism-based; settings: in vivo, topical_or_ocular; how it was run: as §2
[28] = Selectivity index, ratio of toxic concentration for human HRT18 cells to MIC for methicillin-resistant Staphylococcus aureus; type: toxicity; settings: read-out: Selectivity Index
Staphylococcus aureus [29] = assay: Ratio of MBC to MIC for vancomycin-resistant Staphylococcus aureus VRS12; type: functional; how it was run: as §3
Staphylococcus aureus [30] = assay: Bactericidal activity against methicillin resistant vancomycin-resistant Staphylococcus aureus VRS10 up to 18 hrs by broth microdilution assay; type: functional; settings: VRS10, 18 h, read-out: MBC99.9
Staphylococcus aureus [31] = assay: Bactericidal activity against methicillin-resistant Staphylococcus aureus NRS123 (USA400) at 4 times MIC after 24 hrs by time kill assay; type: functional, organism-based
Staphylococcus aureus [32] = assay: Bactericidal activity against methicillin-resistant Staphylococcus aureus NRS119 up to 18 hrs by broth microdilution assay; type: functional; settings: NRS119, 18 h, read-out: MBC99.9
[33] = Efflux ratio of apparent permeability in human Caco2 cells at 10 uM after 60 mins by LC-MS/MS analysis; type: ADME, cell-based; settings: caco-2, 1 h
How it was run: (§4)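 Caco-2 monolayers were seeded at 1 × 10^5 cells/cm2 and differentiated for three weeks. Test article was at 10 μM (1% DMSO) in HBSS-MES pH 6.5 or HBSS-HEPES pH 7.4 and added to the donor side. Incubation ran 60 min (A→B) or 40 min (B→A), and receiver buffer was analysed by LC/MS/MS. Lucifer yellow and fluorescein checked monolayer integrity. Efflux ratio = Papp(B→A)/Papp(A→B).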

[34] = Apparent permeability from basolateral to apical side in human Caco2 cells at 10 uM after 60 mins by LC-MS/MS analysis; type: ADME, cell-based; settings: caco-2, 1 h
[35] = Apparent permeability from apical to basolateral side in human Caco2 cells at 10 uM after 60 mins by LC-MS/MS analysis; type: ADME, cell-based; settings: caco-2, 1 h; how it was run: as §4

Question: For `CC[C@H](C)[C@H](N)C1=N[C@H](C(=O)N[C@@H](CC(C)C)C(=O)N[C@H](CCC(=O)O)C(=O)N[C@H](C(=O)N[C@H]2CCCCNC(=O)[C@H](CC(N)=O)NC(=O)[C@@H](CC(=O)O)NC(=O)[C@H](Cc3cnc[nH]3)NC(=O)[C@@H](Cc3ccccc3)NC(=O)[C@H]([C@@H](C)CC)NC(=O)[C@@H](CCCN)NC2=O)[C@@H](C)CC)CS1` [BACITRACIN] ({Ileψ(thiazoline)Cys}-L[dE]IK[dOrn]I[dF]H[dD]N; lactam 4-C), which IC50 [1] is on record?
Answer: 5.6 µM

Question: Which results are given for `CCCCCC#Cc1ccc(-c2nc(C)c(/C(C)=N/NC(=N)N)s2)cc1`?
Answer: MIC (Staphylococcus aureus [2]): 2 µg/mL (≈ 5.44 µM); MBC (Staphylococcus aureus [3]): 4 µg/mL (≈ 10.9 µM); MBC (Staphylococcus aureus [4]): 2 µg/mL (≈ 5.44 µM); MBC (Staphylococcus aureus [5]): 2 µg/mL (≈ 5.44 µM); MIC (Staphylococcus aureus [6]): 2 µg/mL (≈ 5.44 µM); MIC (Staphylococcus aureus [7]): 2 µg/mL (≈ 5.44 µM); Ratio (Staphylococcus aureus [8]): >100; Activity (Staphylococcus aureus [9]): 90%; Activity (HRT-18 cell line): Non-Toxic; Activity (J774): Non-Toxic; Activity (Mus musculus [10]): Non-Toxic; Activity (Mus musculus [11]): Non-Toxic; Activity (Staphylococcus aureus [12]): Active; Ratio (Staphylococcus aureus [13]): <=3; Ratio (Staphylococcus aureus [14]): <=3; MIC (Staphylococcus aureus [15]): 2 µg/mL (≈ 5.44 µM); Ratio (Staphylococcus aureus [16]): <=3; Ratio (Staphylococcus aureus [17]): <=3; Ratio (Staphylococcus aureus [18]): 8; MBC (Staphylococcus aureus [19]): 2 µg/mL (≈ 5.44 µM); MIC (Staphylococcus aureus [20]): 1 µg/mL (≈ 2.72 µM); Ratio (Staphylococcus aureus [21]): >100; Ratio (Staphylococcus aureus [22]): <=3; Activity (Staphylococcus aureus [23]): Active; Ratio (Staphylococcus aureus [24]): <=3; MIC (Staphylococcus aureus [25]): 2 µg/mL (≈ 5.44 µM); Activity (Staphylococcus aureus [26]): 71%; Activity (Mus musculus [27]): Non-Toxic; selectivity ratio [28]: 7 to 31; Ratio (Staphylococcus aureus [29]): <=3; MBC (Staphylococcus aureus [30]): 2 µg/mL (≈ 5.44 µM); Activity (Staphylococcus aureus [31]): Active; MBC (Staphylococcus aureus [32]): 2 µg/mL (≈ 5.44 µM)

Question: Which results are given for `CNC(=C[N+](=O)[O-])NCCSCc1ccc(CN(C)C)o1` [RANITIDINE]?
Answer: Ratio [33]: 6.3; Papp [34]: 1.71 ×10⁻⁶ cm/s; Papp [35]: 0.27 ×10⁻⁶ cm/s
